The source made the active and inactive calls. No cut-off for these calls is given here.
How the values were obtained:
Hepacivirus hominis = assay: Inhibition of HCV NS5B RNA dependent RNA polymerase
[1] = Therapeutic index, ratio of CC50 for human HuH7 cells to EC50 for HCV genotype 1b infected in human Huh7 cells; details: HuH7 cells
Hepatitis C virus [2] = assay: Antiviral activity against HCV genotype 1b infected in human Huh7 cells assessed as reduction in viral RNA level at 0.5 uM after 3 days by RT-qPCR; assay type: functional, Hepacivirus hominis, Huh-7; parameters: scale not given: the % may be the effect or the level left; details: in the assay text read “2 uM” for “0.5 uM”
Method in brief: (§1)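 Replicon-bearing Huh7 cells, 6 X 10^3 per well, exposed to compound in DMSO or DMSO alone for three days at 37 °C/5% CO2. Replicon RNA quantified by TaqMan Cells-to-CT RT-qPCR with NS5B primers/probe, using GAPDH in parallel wells as reference. Level relative to DMSO-treated cells calculated as 2-∆∆CT. Triplicate wells.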

[3] = target: Macrophage metalloelastase (Homo sapiens) (UniProt P39900); assay: Inhibition of human recombinant MMP12 catalytic domain (99 to 271 aa) expressed in Escherichia coli
Sequence of Macrophage metalloelastase (Homo sapiens) (P39900 106-470 limits assumed): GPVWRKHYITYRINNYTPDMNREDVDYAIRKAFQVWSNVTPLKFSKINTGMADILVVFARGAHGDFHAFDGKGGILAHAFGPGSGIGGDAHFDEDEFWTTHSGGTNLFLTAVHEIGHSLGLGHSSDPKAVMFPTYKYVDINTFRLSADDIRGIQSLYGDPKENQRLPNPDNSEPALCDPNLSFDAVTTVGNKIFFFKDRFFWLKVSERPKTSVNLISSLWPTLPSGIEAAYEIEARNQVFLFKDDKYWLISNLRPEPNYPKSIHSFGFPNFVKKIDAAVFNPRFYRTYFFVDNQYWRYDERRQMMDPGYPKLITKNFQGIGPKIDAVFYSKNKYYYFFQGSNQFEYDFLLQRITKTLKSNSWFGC

[4] = target: Matrix metalloproteinase-14 (Homo sapiens) (UniProt P50281); assay: Inhibition of human recombinant […] catalytic domain (112 to 298 aa) expressed in Escherichia coli
[5] = target: Disintegrin and metalloproteinase domain-containing protein 17 (Homo sapiens) (UniProt P78536); assay: Inhibition of human recombinant TACE catalytic domain (215 to 671 aa) expressed in Escherichia coli
Sequence of Disintegrin and metalloproteinase domain-containing protein 17 (Homo sapiens) (P78536 whole entry, the tested form may be a part): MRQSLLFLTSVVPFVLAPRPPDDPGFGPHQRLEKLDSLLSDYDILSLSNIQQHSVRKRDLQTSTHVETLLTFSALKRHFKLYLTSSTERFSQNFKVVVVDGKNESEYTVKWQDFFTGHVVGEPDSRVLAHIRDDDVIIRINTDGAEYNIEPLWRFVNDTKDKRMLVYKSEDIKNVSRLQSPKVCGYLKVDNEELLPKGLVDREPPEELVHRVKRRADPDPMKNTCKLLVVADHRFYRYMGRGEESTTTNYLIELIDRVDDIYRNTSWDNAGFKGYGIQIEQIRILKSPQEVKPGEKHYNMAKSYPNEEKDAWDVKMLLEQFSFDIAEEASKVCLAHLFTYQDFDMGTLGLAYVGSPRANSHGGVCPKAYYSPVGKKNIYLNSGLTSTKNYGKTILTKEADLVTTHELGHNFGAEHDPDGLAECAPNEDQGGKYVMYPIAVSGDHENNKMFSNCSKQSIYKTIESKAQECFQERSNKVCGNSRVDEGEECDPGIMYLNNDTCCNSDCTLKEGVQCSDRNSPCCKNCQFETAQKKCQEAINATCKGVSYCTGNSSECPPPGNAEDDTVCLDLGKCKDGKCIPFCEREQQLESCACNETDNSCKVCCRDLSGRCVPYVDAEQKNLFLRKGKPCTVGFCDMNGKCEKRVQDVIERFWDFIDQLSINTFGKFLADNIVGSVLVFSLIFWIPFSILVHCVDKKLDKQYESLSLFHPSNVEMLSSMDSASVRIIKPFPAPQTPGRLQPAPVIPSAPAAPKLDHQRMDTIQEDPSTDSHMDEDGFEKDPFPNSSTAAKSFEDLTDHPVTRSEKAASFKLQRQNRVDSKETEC

[6] = target: Histone deacetylase 1 (Homo sapiens) (UniProt Q13547); assay: Inhibition of full length C-terminal GST-tagged human HDAC1 expressed in baculovirus expression system assessed as inhibition of fluorophore 7-amino-4-methylcoumarin release by fluorescence assay
Sequence of Histone deacetylase 1 (Homo sapiens) (Q13547 whole entry): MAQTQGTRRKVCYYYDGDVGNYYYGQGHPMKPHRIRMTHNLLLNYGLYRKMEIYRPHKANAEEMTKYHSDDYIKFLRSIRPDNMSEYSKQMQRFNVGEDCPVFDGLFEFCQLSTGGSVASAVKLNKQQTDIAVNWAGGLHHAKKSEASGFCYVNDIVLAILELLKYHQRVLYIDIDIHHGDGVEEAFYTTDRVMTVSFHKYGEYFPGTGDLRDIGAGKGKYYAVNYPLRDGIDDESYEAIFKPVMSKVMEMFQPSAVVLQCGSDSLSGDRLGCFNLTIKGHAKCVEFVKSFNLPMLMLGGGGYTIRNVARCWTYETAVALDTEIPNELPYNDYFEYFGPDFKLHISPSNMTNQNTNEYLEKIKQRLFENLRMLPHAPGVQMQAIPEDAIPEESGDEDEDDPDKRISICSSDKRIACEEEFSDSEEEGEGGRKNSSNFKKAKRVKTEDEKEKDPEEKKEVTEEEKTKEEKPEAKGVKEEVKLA

[7] = target: Hepatitis C virus serine protease, NS3/NS4A (Hepatitis C virus) (UniProt D2K2A8+A3EZI9); assay: Inhibition of HCV NS3/4A protease; details: Hepacivirus hominis
[8] = target: Histone deacetylase 4 (Homo sapiens) (UniProt P56524); assay: Inhibition of N-terminal GST-tagged human HDAC4 (amino acids 627 to 1085) expressed in baculovirus expression system assessed as inhibition of fluorophore 7-amino-4-methylcoumarin release by fluorescence assay
Sequence of Histone deacetylase 4 (Homo sapiens) (P56524 whole entry, the tested form may be a part): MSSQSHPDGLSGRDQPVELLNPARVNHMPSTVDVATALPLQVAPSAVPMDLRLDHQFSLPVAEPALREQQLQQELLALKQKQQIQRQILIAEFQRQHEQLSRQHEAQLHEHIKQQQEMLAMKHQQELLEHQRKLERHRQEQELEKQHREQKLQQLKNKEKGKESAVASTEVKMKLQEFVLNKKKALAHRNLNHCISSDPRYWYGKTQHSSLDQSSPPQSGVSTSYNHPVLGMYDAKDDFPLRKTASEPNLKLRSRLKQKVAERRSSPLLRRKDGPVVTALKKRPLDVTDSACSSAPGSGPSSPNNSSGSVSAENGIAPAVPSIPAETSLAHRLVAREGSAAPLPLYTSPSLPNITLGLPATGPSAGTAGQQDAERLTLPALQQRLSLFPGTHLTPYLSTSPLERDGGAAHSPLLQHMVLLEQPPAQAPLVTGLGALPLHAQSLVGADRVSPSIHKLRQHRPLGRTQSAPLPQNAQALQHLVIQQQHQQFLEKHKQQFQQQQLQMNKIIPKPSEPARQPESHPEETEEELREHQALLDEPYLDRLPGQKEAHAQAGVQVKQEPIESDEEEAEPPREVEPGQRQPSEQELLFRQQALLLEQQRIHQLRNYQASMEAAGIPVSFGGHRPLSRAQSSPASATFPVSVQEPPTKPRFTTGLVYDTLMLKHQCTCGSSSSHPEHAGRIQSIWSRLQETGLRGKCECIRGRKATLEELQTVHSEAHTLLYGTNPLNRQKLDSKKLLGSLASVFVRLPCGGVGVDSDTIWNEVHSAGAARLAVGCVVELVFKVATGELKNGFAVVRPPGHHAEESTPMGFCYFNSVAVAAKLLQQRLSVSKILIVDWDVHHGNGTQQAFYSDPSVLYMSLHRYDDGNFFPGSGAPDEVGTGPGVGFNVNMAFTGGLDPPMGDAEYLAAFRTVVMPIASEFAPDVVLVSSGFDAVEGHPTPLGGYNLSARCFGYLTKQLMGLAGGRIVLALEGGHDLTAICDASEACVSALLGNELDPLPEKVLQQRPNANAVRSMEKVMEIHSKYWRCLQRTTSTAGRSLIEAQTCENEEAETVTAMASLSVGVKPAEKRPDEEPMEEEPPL

[9] = target: T1, Histone deacetylase 11 (Homo sapiens) (UniProt Q96DB2); assay: Inhibition of N-terminal GST-tagged human HDAC11 expressed in baculovirus expression system assessed as inhibition of fluorophore 7-amino-4-methylcoumarin release by fluorescence assay
T1 sequence (whole entry): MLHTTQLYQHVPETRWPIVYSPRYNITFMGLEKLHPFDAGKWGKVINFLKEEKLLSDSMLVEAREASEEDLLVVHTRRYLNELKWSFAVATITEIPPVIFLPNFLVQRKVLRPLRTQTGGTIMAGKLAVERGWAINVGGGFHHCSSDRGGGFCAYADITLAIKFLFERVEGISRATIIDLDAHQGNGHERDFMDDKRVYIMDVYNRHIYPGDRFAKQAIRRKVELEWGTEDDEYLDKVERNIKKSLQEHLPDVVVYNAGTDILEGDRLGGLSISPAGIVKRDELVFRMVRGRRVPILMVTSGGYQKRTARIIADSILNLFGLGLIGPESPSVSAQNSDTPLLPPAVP

[10] = target: T2, Polyamine deacetylase HDAC10 (Homo sapiens) (UniProt Q969S8); assay: Inhibition of full length N-terminal GST-tagged human HDAC10 (amino acids 1 to 631 ) expressed in baculovirus expression system assessed as inhibition of fluorophore 7-amino-4-methylcoumarin release by fluorescence assay
T2 sequence (whole entry): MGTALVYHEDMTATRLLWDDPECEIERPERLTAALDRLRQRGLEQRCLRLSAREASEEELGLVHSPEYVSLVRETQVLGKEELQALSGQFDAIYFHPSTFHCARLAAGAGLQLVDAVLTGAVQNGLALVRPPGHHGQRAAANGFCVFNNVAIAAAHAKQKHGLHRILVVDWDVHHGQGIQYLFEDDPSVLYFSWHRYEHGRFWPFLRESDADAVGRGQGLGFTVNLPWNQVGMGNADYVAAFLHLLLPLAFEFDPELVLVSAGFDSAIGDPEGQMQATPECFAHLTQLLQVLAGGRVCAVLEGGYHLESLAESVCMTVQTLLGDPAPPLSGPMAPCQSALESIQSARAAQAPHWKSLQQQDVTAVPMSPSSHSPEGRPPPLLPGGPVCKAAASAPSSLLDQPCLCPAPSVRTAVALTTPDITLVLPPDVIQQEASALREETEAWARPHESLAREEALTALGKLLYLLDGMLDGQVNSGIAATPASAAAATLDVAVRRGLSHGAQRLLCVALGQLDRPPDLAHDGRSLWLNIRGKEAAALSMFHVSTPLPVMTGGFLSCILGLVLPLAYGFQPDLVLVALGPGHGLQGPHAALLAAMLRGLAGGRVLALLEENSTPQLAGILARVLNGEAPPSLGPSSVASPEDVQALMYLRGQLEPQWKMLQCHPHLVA

Hepatitis C virus [11] = assay: Antiviral activity against HCV genotype 1b infected in human Huh7 cells assessed as reduction in viral RNA level at 2 uM after 3 days by RT-qPCR; assay type: functional, Hepacivirus hominis, Huh-7; parameters: scale not given: the % may be the effect or the level left; method in brief: as §1
[12] = target: Histone deacetylase 3 (Homo sapiens) (UniProt O15379); assay: Inhibition of full length C-terminal His-tagged human HDAC3 expressed in baculovirus expression system assessed as inhibition of fluorophore 7-amino-4-methylcoumarin release by fluorescence assay
Sequence of Histone deacetylase 3 (Homo sapiens) (O15379 whole entry, the tested form may be a part): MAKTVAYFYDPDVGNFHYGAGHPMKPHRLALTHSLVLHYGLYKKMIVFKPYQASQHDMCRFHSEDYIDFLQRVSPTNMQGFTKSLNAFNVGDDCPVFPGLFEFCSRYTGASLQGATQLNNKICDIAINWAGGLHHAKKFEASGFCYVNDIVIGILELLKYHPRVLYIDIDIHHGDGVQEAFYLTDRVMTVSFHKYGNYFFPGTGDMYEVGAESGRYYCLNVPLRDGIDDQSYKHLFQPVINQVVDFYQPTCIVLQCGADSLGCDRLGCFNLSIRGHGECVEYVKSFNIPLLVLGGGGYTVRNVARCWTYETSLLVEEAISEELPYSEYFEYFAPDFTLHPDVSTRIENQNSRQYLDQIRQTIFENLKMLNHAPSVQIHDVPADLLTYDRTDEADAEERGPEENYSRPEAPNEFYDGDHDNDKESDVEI

[13] = target: Matrix metalloproteinase-9 (Homo sapiens) (UniProt P14780); assay: Inhibition of human recombinant MMP9 catalytic domain (107 to 449 aa) expressed in Escherichia coli
Sequence of Matrix metalloproteinase-9 (Homo sapiens) (P14780 whole entry, the tested form may be a part): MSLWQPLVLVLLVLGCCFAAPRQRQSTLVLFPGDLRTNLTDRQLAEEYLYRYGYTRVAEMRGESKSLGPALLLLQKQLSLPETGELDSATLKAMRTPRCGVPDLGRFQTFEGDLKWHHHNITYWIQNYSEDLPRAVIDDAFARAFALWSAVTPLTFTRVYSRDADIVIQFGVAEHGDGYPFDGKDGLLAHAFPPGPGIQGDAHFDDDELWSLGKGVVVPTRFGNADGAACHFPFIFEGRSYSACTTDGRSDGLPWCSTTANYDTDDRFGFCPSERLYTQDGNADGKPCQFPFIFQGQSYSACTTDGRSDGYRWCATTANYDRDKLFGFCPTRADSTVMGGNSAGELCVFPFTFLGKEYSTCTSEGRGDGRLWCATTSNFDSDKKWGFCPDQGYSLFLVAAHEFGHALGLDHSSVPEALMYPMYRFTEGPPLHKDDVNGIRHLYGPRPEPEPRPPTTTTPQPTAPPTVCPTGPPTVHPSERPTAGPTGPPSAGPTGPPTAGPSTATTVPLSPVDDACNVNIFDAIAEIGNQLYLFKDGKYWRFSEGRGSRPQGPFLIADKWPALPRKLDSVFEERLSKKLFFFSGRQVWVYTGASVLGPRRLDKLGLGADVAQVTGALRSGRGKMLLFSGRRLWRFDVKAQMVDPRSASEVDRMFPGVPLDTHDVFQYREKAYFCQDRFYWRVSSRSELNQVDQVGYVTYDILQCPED

O=C(NO)c1sc2ccccc2c1S(=O)(=O)c1ccccc1
inhibition (Hepacivirus hominis): inactive
selectivity ratio [1]: 93
Activity (Hepatitis C virus [2]): 75%
inhibition [3]: Active
inhibition [4]: Active
inhibition [5]: inactive
inhibition [6]: inactive
inhibition [7]: inactive
inhibition [8]: inactive
inhibition [9]: inactive
inhibition [10]: inactive
Activity (Hepatitis C virus [11]): 75%
inhibition [12]: inactive
inhibition [13]: Active
